# According to ChEMBL document CHEMBL2146441, “2,6-Disubstituted imidazo[2,1-b][1,3,4]thiadiazoles: search for anticancer agents” (2012):
# Tests used:
# Format in all cases: functional
# COLO = assay: Cytotoxicity against human COLO […] cells assessed as cell growth at 10^-5 M after 48 hrs by SRB assay; details: read-out: Activity
# Summary of the method: (§1)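 NCI-60 screen: lines kept in RPMI 1640 with 5% FBS, seeded at 5000–40,000 cells/well by doubling time, preincubated 24 h at 37 °C in 5% CO2. Time-zero plates TCA-fixed at drug addition. DMSO stocks diluted in medium, 48 h exposure. Fixation in cold TCA (final 10% adherent, 16% suspension), 0.4% SRB stain, solubilised in 10 mM Tris base, A515. Percent growth computed against control and time-zero.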
# U-251 = assay: Cytotoxicity against human U251 cells assessed as cell growth at 10^-5 M after 48 hrs by SRB assay; details: U-251, 48 h, read-out: Activity
# SK-MEL-2 = assay: Growth inhibition of human SK-MEL-2 cells after 48 hrs by SRB assay; details: SK-MEL-2, 48 h; for CC50: read-out: LC50 (the source's name)
# Summary of the method: (§2)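 Adherent NCI-60 lines grown in RPMI 1640 with 5% FBS, seeded at 5000–40,000 cells/well, and preincubated 24 h at 37 °C, 5% CO2. Compound, stocked in DMSO, given either once at 10^-5 M or at five 10-fold dilutions for 48 h. Cells fixed with cold TCA (final 10%), stained with 0.4% SRB, and read at 515 nm. GI50 taken as 50% reduction in net protein increase versus time-zero and control plates.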
# 786-0 = assay: Growth inhibition of human 786-0 cells after 48 hrs by SRB assay; details: 786-0, 48 h
# Summary of the method: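 Same 48 h NCI-60 five-dose SRB protocol. Adherent lines were fixed with cold TCA at 10% final; suspension lines such as CCRF-CEM were fixed with 16% final TCA. Stain was 0.4% SRB in 1% acetic acid for 10 min, solubilized in 10 mM Tris base and read at 515 nm. GI50 came from log concentration–growth curves, solving [(Ti−Tz)/(C−Tz)]×100 = 50.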
# MCF7 = assay: Growth inhibition of human MCF7 cells after 48 hrs by SRB assay; details: MCF7, 48 h; summary of the method: as §2
# HL-60 [1] = assay: Cytotoxicity against human HL60 cells assessed as cell growth at 10^-7 M after 48 hrs by SRB assay; details: HL-60, 48 h, read-out: Activity
# Summary of the method: (§3)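 NCI-60 five-dose screen. Cells were grown in RPMI 1640 with 5% FBS and seeded at 5000–40,000 cells/well according to doubling time. They were pre-incubated 24 h at 37 °C in 5% CO₂, and time-zero (Tz) plates were TCA-fixed at drug addition. Five 10-fold dilutions of DMSO stock were applied for 48 h. Read-out was SRB staining, 515 nm absorbance, with percent growth calculated versus Tz and untreated control.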
# MOLT-4 = assay: Cytotoxicity against human MOLT4 cells assessed as cell growth at 10^-7 M after 48 hrs by SRB assay; details: MOLT-4, 48 h, read-out: Activity
# SR = assay: Cytotoxicity against human SR cells assessed as cell growth at 10^-7 M after 48 hrs by SRB assay; details: read-out: Activity
# EKVX [2] = assay: Cytotoxicity against human EKVX cells assessed as cell growth at 10^-7 M after 48 hrs by SRB assay; details: read-out: Activity; summary of the method: as §1
# HL-60 [3] = assay: Cytotoxicity against human HL60 cells assessed as cell growth at 10^-4 M after 48 hrs by SRB assay; details: HL-60, 48 h, read-out: Activity; summary of the method: as §3
# OVCAR-8 = assay: Cytotoxicity against human OVCAR8 cells assessed as cell growth at 10^-4 M after 48 hrs by SRB assay; details: OVCAR-8, 48 h, read-out: Activity
# SN12C [4] = assay: Cytotoxicity against human SN12C cells assessed as cell growth at 10^-4 M after 48 hrs by SRB assay; details: read-out: Activity
# PC-3 = assay: Cytotoxicity against human PC3 cells assessed as cell growth at 10^-4 M after 48 hrs by SRB assay; details: PC-3, 48 h, read-out: Activity
# ACHN [5] = assay: Cytotoxicity against human ACHN cells assessed as cell growth at 10^-7 M after 48 hrs by SRB assay; details: read-out: Activity; summary of the method: as §1
# BT-549 = assay: Cytotoxicity against human BT549 cells assessed as cell growth at 10^-7 M after 48 hrs by SRB assay; details: BT-549, 48 h, read-out: Activity; summary of the method: as §1
# SW-620 = assay: Cytotoxicity against human SW620 cells assessed as cell growth at 10^-8 M after 48 hrs by SRB assay; details: SW-620, 48 h, read-out: Activity
# Malme-3M [6] = assay: Cytotoxicity against human MALME-3M cells assessed as cell growth at 10^-8 M after 48 hrs by SRB assay; details: read-out: Activity
# UACC-257 = assay: Cytotoxicity against human UACC257 cells assessed as cell growth at 10^-8 M after 48 hrs by SRB assay; details: UACC-257, 48 h, read-out: Activity
# SK-OV-3 = assay: Cytotoxicity against human SKOV3 cells assessed as cell growth at 10^-8 M after 48 hrs by SRB assay; details: SK-OV-3, 48 h, read-out: Activity
# SN12C [7] = assay: Cytotoxicity against human SN12C cells assessed as cell growth at 10^-8 M after 48 hrs by SRB assay; details: read-out: Activity
# HL-60 [8] = assay: Cytotoxicity against human HL60 cells assessed as cell growth at 10^-6 M after 48 hrs by SRB assay; details: HL-60, 48 h, read-out: Activity; summary of the method: as §3
# A549 = assay: Cytotoxicity against human A549 cells assessed as cell growth at 10^-6 M after 48 hrs by SRB assay; details: A549, 48 h, read-out: Activity; summary of the method: as §1
# SF-268 = assay: Cytotoxicity against human SF268 cells assessed as cell growth at 10^-6 M after 48 hrs by SRB assay; details: SF-268, 48 h, read-out: Activity
# Malme-3M [9] = assay: Cytotoxicity against human MALME-3M cells assessed as cell growth at 10^-6 M after 48 hrs by SRB assay; details: read-out: Activity
# UACC-62 = assay: Cytotoxicity against human UACC62 cells assessed as cell growth at 10^-6 M after 48 hrs by SRB assay; details: UACC-62, 48 h, read-out: Activity
# ACHN [10] = assay: Cytotoxicity against human ACHN cells assessed as cell growth at 10^-6 M after 48 hrs by SRB assay; details: read-out: Activity; summary of the method: as §1
# CAKI-1 = assay: Cytotoxicity against human Caki1 cells assessed as cell growth at 10^-6 M after 48 hrs by SRB assay; details: CAKI-1, 48 h, read-out: Activity; summary of the method: as §1
# EKVX [11] = assay: Growth inhibition of human EKVX cells after 48 hrs by SRB assay; summary of the method: as §2
# HCT-116 = assay: Growth inhibition of human HCT116 cells after 48 hrs by SRB assay; details: HCT-116, 48 h; summary of the method: as §2
Compound,growth at 10 µM (COLO),growth at 10 µM (U-251),GI50 (SK-MEL-2),TGI (SK-MEL-2),CC50 (SK-MEL-2),GI50 (786-0),TGI (786-0),GI50 (MCF7),LC50 (50% cell kill) (MCF7),TGI (MCF7),growth at 0.1 µM (HL-60 [1]),growth at 0.1 µM (MOLT-4),growth at 0.1 µM (SR),growth at 0.1 µM (EKVX [2]),growth at 100 µM (HL-60 [3]),growth at 100 µM (OVCAR-8),growth at 100 µM (SN12C [4]),growth at 100 µM (PC-3),growth at 0.1 µM (ACHN [5]),growth at 0.1 µM (BT-549),also measured
COc1ccc(-c2nn3cc(-c4cccc(N)c4)nc3s2)cc1,42%,44%,5.35 µM,31.9 µM,> 100 µM,4.7 µM,15.9 µM,2200 nM,> 100 µM,20.3 µM,95%,100%,102%,72%,-14%,-54%,4%,-22%,105%,98%,LC50 (786-0): 42.9 µM; growth at 0.01 µM (SW-620): 95%; growth at 0.01 µM (Malme-3M [6]): 102%; growth at 0.01 µM (UACC-257): 100%; growth at 0.01 µM (SK-OV-3): 97%; growth at 0.01 µM (SN12C [7]): 91%; growth at 1 µM (HL-60 [8]): 60%; growth at 1 µM (A549): 95%; growth at 1 µM (SF-268): 88%; growth at 1 µM (Malme-3M [9]): 71%; growth at 1 µM (UACC-62): 71%; growth at 1 µM (ACHN [10]): 93%; growth at 1 µM (CAKI-1): 46%; GI50 (EKVX [11]): 1010 nM; LC50 (concentration killing 50% of cells) (EKVX [11]): > 100 µM; TGI (EKVX [11]): 12.8 µM; GI50 (HCT-116): 3510 nM; LC50 (50% lethal concentration) (HCT-116): 41.4 µM; TGI (HCT-116): 14.2 µM
COc1ccc(-c2nn3cc(-c4ccc(O)cc4O)nc3s2)cc1,35%,-41%,2.85 µM,14.2 µM,> 100 µM,1.72 µM,3.43 µM,1980 nM,> 100 µM,21.6 µM,92%,89%,85%,92%,-25%,-8%,2%,1%,101%,94%,growth at 0.01 µM (SW-620): 97%; growth at 0.01 µM (Malme-3M [6]): 87%; growth at 0.01 µM (UACC-257): 92%; growth at 0.01 µM (SK-OV-3): 102%; growth at 0.01 µM (SN12C [7]): 99%; growth at 1 µM (HL-60 [8]): 74%; growth at 1 µM (A549): 86%; growth at 1 µM (SF-268): 73%; growth at 1 µM (Malme-3M [9]): 61%; growth at 1 µM (UACC-62): 81%; growth at 1 µM (ACHN [10]): 100%; growth at 1 µM (CAKI-1): 69%; GI50 (EKVX [11]): 1950 nM; LC50 (concentration killing 50% of cells) (EKVX [11]): > 100 µM; TGI (EKVX [11]): 41.2 µM; GI50 (HCT-116): 1760 nM; LC50 (50% lethal concentration) (HCT-116): 8.25 µM; TGI (HCT-116): 3.81 µM
